Consider three compounds from BindingDB's records for doi:10.1016/j.ejmech.2011.01.016 (National Institute of Pharmaceutical Education and Research, 2011).

As usually defined, the IC50 is the concentration at which inhibition is half-maximal. High values mean weaker potency, low ones greater potency.

The target in the assay is Reverse transcriptase (Human immunodeficiency virus 1, UniProt Q9WKE8). Put plainly: Inhibition of Human immunodeficiency virus 1 NL4.3 reverse transcriptase activity. An outline of the steps: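 Colorimetric HIV-1 reverse transcriptase inhibition assay run with a commercial RT assay kit per the manufacturer's protocol; nevirapine positive control; IC50 determined.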
As for `COc1cc2c(cc1O)-c1cc3ccc(OC)c(OC)c3c[n+]1CC2` [2-hydroxy-3,9,10-trimethoxy-5,6-dihydroisoquino[3,2-a]isoquinolinium], the IC50 is 171 µM.
The compound `COc1ccc2cc3[n+](cc2c1OC)CCc1cc2c(cc1-3)OCO2` [Berberinechloride] registered an IC50 of 297 µM.
As for `COc1cc2c(cc1O)CC[n+]1cc3c(OC)c(OC)ccc3cc1-2` [jatrorrhizine], the figure is 209 µM.
